According to ChEMBL document CHEMBL1145328, “Synthesis, crystal structure, structure-activity relationships, and antiviral activity of a potent SARS coronavirus 3CL protease inhibitor” (J Med Chem, 2006):
The source made the active and inactive calls. The rule behind the calls is not given here.

What was measured:
MRC5 [1] = experiment: Cytotoxicity against MRC5 cells infected with human coronavirus 229E; format: functional, cell-based
Replicase polyprotein 1a = Replicase polyprotein 1a (Severe acute respiratory syndrome-related coronavirus, UniProt P0C6U8); experiment: Inhibition of SARS coronavirus 3CL protease
Procedure, shortened: (§1)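 SARS 3CLpro (75 nM) or 229E 3CLpro (75 nM), recombinant, expressed as GST fusion in E. coli BL21(DE3)pLysS and released with factor Xa. Enzyme preincubated with compound 20 min at 25 °C. Reaction in Tris-HCl pH 7.5, NaCl, EDTA, DTT and BSA, 30 min at 25 °C, stopped with TFA. Conversion measured by reverse-phase HPLC peak areas. Ki by Cheng–Prusoff.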

[2] = Stability in rat plasma after 120 mins; format: ADME, cell-free; conditions: read-out: Stability
Procedure, shortened: (§2)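 Human, mouse or rat plasma was prewarmed 5 min at 37 °C. Compound was added from a 100 µM stock in 1% DMSO to give 90% plasma. Samples were shaken at 37 °C for 0, 30 or 120 min, then quenched in acetonitrile with internal standard and centrifuged. Supernatant was diluted and analysed by LC/MS. Result is % of initial remaining.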

SARS-CoV [3] = experiment: Antiviral activity against SARS coronavirus in VeroE6 cells assessed as reduction in viral load at 1.25 uM; format: functional, Severe acute respiratory syndrome-related coronavirus
Vero = experiment: Cytotoxicity against VeroE6 cells infected with SARS coronavirus; format: functional, cell-based; conditions: Chlorocebus sabaeus
SARS-CoV [4] = experiment: Antiviral activity against SARS coronavirus in VeroE6 cells assessed as reduction in viral load at 2.5 uM; format: functional, Severe acute respiratory syndrome-related coronavirus
SARS-CoV [5] = experiment: Antiviral activity against SARS coronavirus in VeroE6 cells assessed as reduction in viral load; format: functional, Severe acute respiratory syndrome-related coronavirus
[6] = Stability in mouse plasma after 120 mins; format: ADME; conditions: read-out: Stability; procedure, shortened: as §2
[7] = Stability in human plasma after 120 mins; format: ADME, cell-free; conditions: read-out: Stability; procedure, shortened: as §2
Human coronavirus 229E = experiment: Inhibition of human coronavirus 229E 3CL protease; format: functional; procedure, shortened: as §1
MRC5 [8] = experiment: Antiviral activity against human coronavirus 229E in MRC5 cells assessed as reduction in viral load at 5 uM; format: functional
Procedure, shortened: (§3)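 HCoV 229E (ATCC VR-740) stocks were grown in MRC-5 cells. MRC-5 cells were preabsorbed with 40 pfu/well virus for 1 h, then unabsorbed virus was removed and serially diluted compound added. Supernatants were harvested and TCID50 titred on fresh MRC-5 cells. Titre is given as log TCID50/mL.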

MRC5 [9] = experiment: Protection of MRC5 cells infected with human coronavirus 229E at 1 uM; format: functional, cell-based
Procedure, shortened: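 MRC-5 cells at 90% confluence were infected for 1 h with 10-fold serial dilutions of HCoV 229E stock. Unabsorbed virus was removed and cells overlaid with 0.3% agarose. Compound was present in the medium for 4 days. Cells were then fixed with 10% formalin and stained with 0.5% crystal violet to see plaques.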

Plasma [10] = experiment: Stability in rat plasma; format: ADME, cell-free; procedure, shortened: as §2
MRC5 [11] = experiment: Antiviral activity against human coronavirus 229E in MRC5 cells assessed as reduction in viral load at 1.25 uM; format: functional; procedure, shortened: as §3
[12] = Stability in human plasma after 30 mins; format: ADME, cell-free; conditions: read-out: Stability; procedure, shortened: as §2
MRC5 [13] = experiment: Antiviral activity against human coronavirus 229E in MRC5 cells assessed as reduction in viral load at 0.625 uM; format: functional; procedure, shortened: as §3
Plasma [14] = experiment: Stability in human plasma; format: ADME, cell-free; procedure, shortened: as §2
[15] = Stability in rat plasma after 30 mins; format: ADME, cell-free; conditions: read-out: Stability; procedure, shortened: as §2
SARS-CoV [16] = experiment: Antiviral activity against SARS coronavirus in VeroE6 cells assessed as reduction in viral load at 10 uM; format: functional, Severe acute respiratory syndrome-related coronavirus
[17] = Stability in mouse plasma after 30 mins; format: ADME; conditions: read-out: Stability; procedure, shortened: as §2
MRC5 [18] = experiment: Antiviral activity against human coronavirus 229E in MRC5 cells assessed as reduction in viral load at 2.5 uM; format: functional; procedure, shortened: as §3
SARS-CoV [19] = experiment: Antiviral activity against SARS coronavirus in VeroE6 cells assessed as reduction in viral load at 0.625 uM; format: functional, Severe acute respiratory syndrome-related coronavirus
SARS-CoV [20] = experiment: Antiviral activity against SARS coronavirus in VeroE6 cells assessed as reduction in viral load at 5 uM; format: functional, Severe acute respiratory syndrome-related coronavirus
MRC5 [21] = experiment: Antiviral activity against human coronavirus 229E in MRC5 cells assessed as reduction in viral load; format: functional; procedure, shortened: as §3
Mus musculus = species on record: Mus musculus; experiment: Stability in mouse plasma; format: ADME; procedure, shortened: as §2

CCOC(=O)/C=C/[C@H](C[C@@H]1CCNC1=O)NC(=O)[C@H](CC(C)C)NC(=O)[C@@H](NC(=O)OCc1ccccc1)C(C)OC(C)(C)C (some centres undefined)
IC50 (MRC5 [1]): 880 nM
Ki (Replicase polyprotein 1a): 58 nM

CC(OC(C)(C)C)[C@H](NC(=O)OCc1ccccc1)C(=O)N[C@@H](CC1CCCCC1)C(=O)N[C@H](C=O)C[C@@H]1CCNC1=O (some centres undefined)
remaining at 2 h [2]: 73%
log10 TCID50 (SARS-CoV [3]): 6
IC50 (MRC5 [1]): 140 nM
IC50 (Vero): 600 nM
log10 TCID50 (SARS-CoV [4]): 5
log10 TCID50 (SARS-CoV [5]): 6.7
remaining at 2 h [6]: 71%
remaining at 2 h [7]: 83%
Ki (Human coronavirus 229E): 68 nM
log10 TCID50 (MRC5 [8]): 1.3
Activity (MRC5 [9]): Active
Stability (Plasma [10]): 100%
log10 TCID50 (MRC5 [11]): 1.3
remaining at 0.5 h [12]: 81%
log10 TCID50 (MRC5 [13]): 3
Stability (Plasma [14]): 100%
remaining at 0.5 h [15]: 70%
log10 TCID50 (SARS-CoV [16]): 2
remaining at 0.5 h [17]: 84%
log10 TCID50 (MRC5 [18]): 1.3
log10 TCID50 (SARS-CoV [19]): 6.4
log10 TCID50 (SARS-CoV [20]): 2
Ki (Replicase polyprotein 1a): 53 nM
log10 TCID50 (MRC5 [21]): 6.51
Stability (Mus musculus): 100%

CCOC(=O)/C=C/[C@H](C[C@@H]1CCNC1=O)NC(=O)[C@H](CC(C)C)NC(=O)[C@@H](NC(=O)OCc1ccccc1)C(C)C
IC50 (MRC5 [1]): 9100 nM
Ki (Replicase polyprotein 1a): 660 nM

CCOC(=O)/C=C/[C@H](C[C@@H]1CCNC1=O)NC(=O)[C@H](Cc1ccc(F)cc1)NC(=O)[C@@H](NC(=O)c1cc(C)on1)C(C)C
IC50 (MRC5 [1]): > 20000 nM
Ki (Human coronavirus 229E): > 10000 nM
Ki (Replicase polyprotein 1a): > 10000 nM

CCOC(=O)/C=C/[C@H](C[C@@H]1CCNC1=O)NC(=O)[C@H](Cc1ccccc1)NC(=O)[C@@H](NC(=O)OCc1ccccc1)C(C)C
IC50 (MRC5 [1]): 13200 nM
Ki (Replicase polyprotein 1a): 2260 nM
